Screening results from PubChem BioAssay.
This is a sample that favours compounds with a hit; in the whole collection about 2.1% have one here.
CRFR2-BP ag = agonists of human CRF-binding protein/CRF-R2 receptor complex; AID 588473; activation, % at 13.2 µM; 350,000 tested, 0.46% active; HEK293 CRF-R2/CRF-BP, calcium dye fluorescence (FLIPR); percent of saturating CRF peptide response;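 active = activation of at least 50%, plus an integration ratio under a set limit after plate pattern correction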;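 also: plate controls were neutral control wells without compound for no effect and CRF at EC100 for full effect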
beta cell repl = inducers of beta-cell replication in MIN6 cells; AID 2380; MIN6 cells proliferation, ATPlite luminescence, 48 h; cells starved in 0.2% serum; 100% = growth in 10% serum; proliferation, % at 10 µM; 330,000 tested, 0.29% active;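 active = compounds whose signal lies at least 3.5 SD above the mean of all wells on their plate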;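 also: 0% = DMSO-treated cells in low-serum medium and 100% = 10% serum control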
CRFBP-R2 block = blocks CRF-induced signaling of the CRF-BP/CRF-R2 complex. HEK293 CRF-R2/CRF-BP, CRF-induced calcium fluorescence. inhibition, % at 11.8 µM. 350,000 tested, 0.59% active. AID 588475;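 active = inhibition of the ligand-induced calcium signal above about 50% at the single tested concentration, limit read from the data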
H9c2 protect = modulators protecting cardiomyocytes from myocardial damage | H9c2 cardiomyocytes, H2O2 injury protection, ATPLite, 2 h | 360,000 tested, 0.63% active | protection from H2O2 cell death, % at 20 µM;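 active = compounds giving at least 50% protection of heart cells from peroxide-induced death in the single-dose screen, raw or plate-pattern-corrected value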;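 also: 0% = DMSO wells with peroxide and 100% = DMSO wells without peroxide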
iPSC survival up = hiPSC single-cell survival enhancement | ATPlite luminescence; 100% = ROCK inhibitor wells, 0% = DMSO | AID 602274 | 360,000 tested, 0.044% active | survival enhancement, % at 20 µM; in the data active = survival enhancement above about 18%;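 also: cells exposed to compounds for 16 hours before the ATP read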
UCH37 inh = inhibitors of human deubiquitinating enzyme UCH37; purified proteasome/UCH37, Ub-AMC cleavage fluorescence; Q9Y5K5; 330,000 tested, 0.33% active; inhibition, % (test concentration not listed);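 active = mean inhibition over replicate wells above about 20%, limit read from the data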;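 also: 0% = compound-free wells with enzyme and 100% = wells lacking proteasome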
Target sequence (Q9Y5K5 whole entry, looked up): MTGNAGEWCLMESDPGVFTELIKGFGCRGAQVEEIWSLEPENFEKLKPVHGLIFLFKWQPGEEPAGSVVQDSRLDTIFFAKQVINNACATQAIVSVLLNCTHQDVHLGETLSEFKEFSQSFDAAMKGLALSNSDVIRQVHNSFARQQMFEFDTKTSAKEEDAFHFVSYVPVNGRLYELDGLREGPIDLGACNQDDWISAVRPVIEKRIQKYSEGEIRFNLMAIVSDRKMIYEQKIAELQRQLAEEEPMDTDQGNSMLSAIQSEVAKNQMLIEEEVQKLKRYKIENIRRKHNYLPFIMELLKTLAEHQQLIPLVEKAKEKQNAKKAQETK
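Material: human UCH37 enzyme supplied as purified proteasome complex / Amount: 0.15 nM proteasome as dispensed / Buffer or medium: pH 7.4 Tris-HCl (50 mM) with ovalbumin, ATP-MgCl2, DTT / Times: preincubation 30 min, reaction 25 min, room temperature / Technique: AMC fluorescence from Ub-AMC cleavage, excitation 355 nm, emission 460 nm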
* hit, by the source's call; i = inactive; . = no result given.

SMILES	CRFR2-BP ag	beta cell repl	CRFBP-R2 block	H9c2 protect	iPSC survival up	UCH37 inh
CCCCC[n+]1ccn(C2=C([O-])c3ccccc3C(=O)/C2=N\S(=O)(=O)c2ccc(Br)cc2)c1	-1	-4	8	-10	0	7
O=C(CC(c1ccccc1)c1ccccc1O)NCc1ccco1 (stereo unspecified)	-2	-2	6	-4	0	-2
C=CCOc1ccc(C=Nc2ccc(OC)cc2)c(O)c1	-1	4	-108	63*	-1	6
CC(OC(=O)Cc1n[nH]c(=O)c2ccccc12)C(=O)Nc1cccc([N+](=O)[O-])c1 (stereo unspecified)	-3	-1	0	58*	-1	4
CCc1ccc(N2C(=O)c3sc4nnc(C)c(=O)n4c3C2=O)cc1	0	1	-6	4	-4	6
O=C(Nc1ccc(N2CCN(c3ccccc3)CC2)c(F)c1)C1CC1	1	0	58*	-4	0	7
COc1ccc(-c2csc(NC(=O)c3cccc(N4C(=O)CCC4=O)c3)n2)cc1OC	3	2	-3	85*	-1	-1
CCN1CCN(C2=CC3=CC(=C(C#N)C#N)CCC3CC2)CC1 (stereo unspecified)	500*	.	i	16	0	32*
CN(C(=NS(=O)(=O)c1cccs1)c1ccccc1)c1ccccc1	.	.	.	.	.	2
COCc1cc(C)nc(OCC(=O)NN=Cc2cccc(OC)c2)c1C#N	.	.	.	.	.	-26
C[C@]12CCC3C(CC[C@H]4CC(O)CC[C@]34C)C1CCC2=NO (stereo partly specified)	.	.	.	.	.	1
COCCCNc1c2c3c(cccc3[nH]c1=O)C(=O)c1ccccc1-2	204*	-1	-192	6	-2	1
CCC(=NN=C(CC)c1ccccc1)c1ccccc1	.	.	.	.	.	5
COc1cc2sc(-c3ccc(S(C)(=O)=O)cc3)c(C#CCO)c2cc1OC	0	3	2	53*	-1	-12
c1ccc(-c2noc(CN3CCN(c4cnccn4)CC3)n2)cc1	0	0	74*	3	0	2
Cc1ccc(S(=O)(=O)N(C)C)cc1NC(=O)COC(=O)Cc1n[nH]c(=O)c2ccccc12	1	1	-6	75*	0	-4
O=[N+]([O-])c1ccc(NN=Cc2sc(N3CCOCC3)nc2-c2ccccc2)c(S(=O)(=O)Nc2ccccc2Cl)c1	.	.	.	.	.	13
COc1cccc(-c2cnc3c(NC=O)cc(-c4cc(OC)c(OC)c(OC)c4)cn23)c1	.	.	.	71*	-1	.
CCOC(=O)N1CCC(NC(=O)c2cc3c(-c4ccccc4F)nn(C)c3s2)CC1	0	-1	4	50*	1	-5
COc1cc(Br)c(/C=C/c2ccc3cccc(O)c3n2)cc1OC	-1	-6	7	19	-1	3
CC(=NNC(=O)CSc1nc(C)[nH]c1[N+](=O)[O-])c1ccc(F)cc1	.	.	.	.	.	6
CC(=NNC(=O)c1cccs1)c1ccc2ccccc2c1	.	.	.	.	.	-21
Cn1c(=NNC(=O)c2ccccc2Cl)sc2ccccc21	.	.	.	.	.	1
O=C(O)c1ccc(NN=Cc2cccc(C(F)(F)F)c2)cc1	.	.	.	.	.	9
O=C(OCC(=O)c1c[nH]c2ccccc12)c1ccco1	1	0	3	-7	1	5
SMILES	CRFR2-BP ag	beta cell repl	CRFBP-R2 block	H9c2 protect	iPSC survival up	UCH37 inh
COc1ccc(S(=O)(=O)N(C)CC(=O)NC2CCCCC2)cc1OC	0	-1	51*	0	-1	2
CC(/C=C/c1ccc2c(c1)OCO2)=NNC(=O)C1COc2ccccc2O1 (stereo unspecified)	.	.	.	.	.	-21
Cc1ccc(S(=O)(=O)NN=Cc2c(C)nn(-c3ccccc3)c2C)cc1	.	.	.	.	.	2
CC(=O)Nc1ccc2c(c1)Cc1cc(N3C(=O)C=CC3=O)ccc1-2	51*	.	-40	-20	4	3
CC(=O)c1ccc(N2Cc3ccccc3C2=NC(=O)Nc2ccc(Cl)cc2)cc1	.	.	.	.	.	-58
Cc1ccc(Cn2cc(CCC(=O)O)c3ccccc32)cc1	-4	-2	-4	0	0	0
Cc1ncc(CO)c2c1Oc1nc(-c3ccccc3)nc(SCC(=O)Nc3cccc(O)c3)c1C2	0	-3	-2	63*	0	5
COc1ccc2cc(C(C)=NNC(=O)c3cc(-c4cccnc4)nc4ccccc34)ccc2c1	.	.	.	.	.	-16
CC(C)CSC1=NSC2=NC(=O)/C(=C\c3coc4ccccc4c3=O)C(=N)N12	314*	-6	-333	-11	3	-12
CC(C)(C)OC(=O)NCCCC[C@H](NC(=O)c1[nH]cnc1C(=O)Nc1ccc(CNC(=O)OC(C)(C)C)cc1)C(=O)OC(C)(C)C	6	-8	-3	.	.	5
NC(=S)NN=Cc1ccccc1OCc1cccc(Cl)c1	.	.	.	.	.	1
CCCC(=NCC(=O)O)C1=C(O)C(C(=O)OC)C(C)(C)CC1=O (stereo unspecified)	7	1	61*	0	0	-3
CCOc1ccccc1N(CC(=O)N1CCC(C(N)=O)CC1)S(=O)(=O)c1ccc(SC)cc1	-1	2	75*	0	0	0
COc1cc(NC(=O)c2ccco2)c(OC)cc1NC(=O)Nc1cccc(Cl)c1	2	-2	-36	65*	-1	-3
N#CCCn1c(SCC(=O)c2c[nH]c3ccccc23)nc2ccccc21	-3	-2	18	51*	-2	6
COc1cc2c(cc1[N+](=O)[O-])-c1ccc([N+](=O)[O-])cc1C2	.	.	.	-7	-2	.
CC(/C=C1\SC(=S)N(NS(=O)(=O)c2ccc(C)cc2)C1=O)=C\c1ccccc1	-2	-4	-9	-7	0	8
Cc1ccc(N2C(=O)c3sc4nnc(C)c(=O)n4c3C2=O)cc1	-1	-2	52*	13	-1	5
COc1ccc(C(=O)Nc2cc(=O)n(C)c(=O)n2C)cc1	0	-3	104*	8	0	0
COc1ccccc1N(CC(=O)N1CCCC1)S(=O)(=O)c1ccc(C)cc1	0	0	22	0	0	.
CCOCc1cc(CN2CCCC(CNC(=O)c3ccco3)C2)ccc1OC (stereo unspecified)	-1	-1	76*	4	0	5
Cc1ccc(S(=O)(=O)NC(C(=O)Oc2ccc3ccc(=O)oc3c2)c2ccccc2)cc1 (stereo unspecified)	-1	3	-7	-1	2	i
O=c1[nH]c2ccccc2c(O)c1O	0	-6	97*	-1	-3	-40
N#C/C(=N\Nc1ccccc1Cl)C(=O)c1ccccc1	38	-6	85*	-9	-2	.
C/C(C=NNC(=O)c1ccncc1)=C\c1ccco1	.	.	.	.	.	23*
NS(=O)(=O)c1cccc(NC(=O)COC(=O)CSCc2ccccc2)c1	-1	0	4	14	3	2
